Experiments:
dengue virus type 2 = test: Antiviral activity against dengue virus 2 infected in human HuH7 cells after 72 hrs by Western blot and ECL detection based assay; type: functional, organism-based; settings: Huh-7, 72 h
Outline: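 Huh-7 cells (ATCC) in DMEM with 10% FBS, 1% nonessential amino acids and 1% antibiotic-antimycotic, 37 °C, 5% CO2. Seeded at 5 × 10^4 cells/mL/well for 12–16 h, then infected with DENV-2 strain 16681 at MOI 0.2 for 2 h at 37 °C. Washed with PBS and refed with compound in DMEM–10% FBS. At 72 h p.i., NS2B Western blot with GAPDH loading control and ECL detection. Ribavirin as reference.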

[1] = Cytotoxicity against human HuH7 cells after 72 hrs by MTS assay; type: cell-based, Huh-7
[2] = Selectivity index, ratio of CC50 against human HuH7 cells to EC50 against dengue virus 2; type: toxicity, cell-based, Huh-7; settings: read-out: Ratio CC50/EC50

Q: For `CC[C@H](C)C(=O)O[C@@H]1[C@@H]2C(=O)[C@](C)(C3CC[C@]4(C)[C@@H](CC(=O)O[C@H]4c4ccoc4)[C@]34O[C@H]24)[C@@H]([C@@H](O)C(=O)OC)C1(C)C` (some centres undefined), which EC50 (dengue virus type 2) is on record?
A: 7.2 µM

Q: And the CC50 at 72 h [1]?
A: > 200 µM

Q: And the selectivity ratio [2]?
A: > 27.7

Q: Which EC50 (dengue virus type 2) does the source give for `C/C=C(\C)C(=O)O[C@@H]1[C@H]2C=C3[C@@H]4CC(=O)O[C@@H](c5ccoc5)[C@]4(C)CC[C@@H]3[C@@](C)(C2=O)[C@@H]([C@@H](OC(C)=O)C(=O)OC)C1(C)C` here?
A: 6.3 µM

Q: And the CC50 at 72 h [1]?
A: 83 µM

Q: And the selectivity ratio [2]?
A: 13.2

Q: For `CC1(C)C(=O)C=C[C@]2(C)[C@H]3CC[C@@]4(C)[C@H](c5ccoc5)OC(=O)[C@H]5O[C@]54[C@]3(C)[C@H](O)C[C@@H]12` [DEACETYLGEDUNIN], which EC50 (dengue virus type 2) is on record?
A: 12.5 µM

Q: And the CC50 at 72 h [1]?
A: 105 µM

Q: What about the selectivity ratio [2] of the same compound?
A: 8.4

Q: Which results are given for `C=C1[C@@H]2CC[C@@]3(C)[C@H](c4ccoc4)OC(=O)C[C@]13O[C@H]1CC(=O)C(C)(C)[C@H](CC(=O)OC)[C@]12C` [METHYLANGOLENSATE]?
A: EC50 (dengue virus type 2): 4.3 µM; CC50 at 72 h [1]: 116 µM; selectivity ratio [2]: 27

Q: Which EC50 (dengue virus type 2) does the source give for `NC(=O)c1ncn([C@@H]2O[C@H](CO)[C@@H](O)[C@H]2O)n1` [RIBAVIRIN] here?
A: 12.6 µM

Q: And the selectivity ratio [2]?
A: 4.47

Reference: ChEMBL document CHEMBL3351709, “Limonoids from the seeds of Swietenia macrophylla with inhibitory activity against dengue virus 2” (J Nat Prod, 2014)
